Results on 24 molecules are retold here after PubChem BioAssay AID602158 (Broad Institute, 2011).

Inconclusive results are not listed. The source made the active and inactive calls.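 Rule for the calls: active = half-maximal potency at or below twice the top valid dose in every separate test run, with falling signal; inconclusive = runs disagree, or flat 30 to 70% inhibition, or poor fit; inactive = inactive in every run, including rising signal.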

Chain of Serine/threonine-protein kinase 33 (Homo sapiens) (Q9BYT3 whole entry, looked up): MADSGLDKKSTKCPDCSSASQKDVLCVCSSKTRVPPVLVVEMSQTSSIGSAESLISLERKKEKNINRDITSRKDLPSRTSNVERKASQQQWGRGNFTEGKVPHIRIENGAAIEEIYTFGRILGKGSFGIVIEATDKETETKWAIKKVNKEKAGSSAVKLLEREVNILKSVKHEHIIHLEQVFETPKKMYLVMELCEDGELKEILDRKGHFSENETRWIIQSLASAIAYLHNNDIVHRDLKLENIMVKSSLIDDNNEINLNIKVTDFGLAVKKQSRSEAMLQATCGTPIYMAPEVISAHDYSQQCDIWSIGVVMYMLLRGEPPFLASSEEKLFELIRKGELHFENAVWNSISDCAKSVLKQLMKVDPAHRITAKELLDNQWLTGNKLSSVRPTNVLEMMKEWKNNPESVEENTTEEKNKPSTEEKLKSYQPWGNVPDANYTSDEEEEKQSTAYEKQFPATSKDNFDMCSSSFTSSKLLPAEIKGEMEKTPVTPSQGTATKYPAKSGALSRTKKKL

For one experiment, the target named is Serine/threonine-protein kinase 33 (Homo sapiens) (UniProt Q9BYT3). Briefly: STK33 kinase inhibitors, potency, dose response, biochemical, ADP-Glo luminescence, dry powder, set 3 (AID 602158). The note with it: purified STK33, MBP phosphorylation. In a few lines:
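Also added: MBP as phosphorylation substrate, ATP/Mg with ATP at its Km | Test system: Purified STK33 kinase enzyme | Medium: MOPS-based assay buffer, pH 7.0, with BSA and BME | Incubation: 15 min enzyme–compound preincubation at room temperature, 60 min kinase reaction | Measured by: ADP-Glo luminescence with two-stage reagent development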
A general note: ADP-Glo first removes unused ATP, then detects ADP through luciferase.
Regarding `O=C(Nc1ccccc1-c1nc2ccccc2[nH]c1=O)c1nccs1`, the AC50 (usually the midpoint of the concentration-response curve, whichever way the signal moves) is 522 nM.
Consider `Cc1cccc(C(=O)Nc2ccccc2-c2nc3ccccc3[nH]c2=O)c1`, for which the concentration at half-maximal activity (AC50) is 1550 nM.
As for `Cc1ccc(C(=O)Nc2ccccc2-c2nc3ccccc3[nH]c2=O)cc1`, the half-maximal activity concentration (AC50) was 763 nM.
Consider `COc1cccc(C(=O)Nc2ccccc2-c2nc3ccccc3[nH]c2=O)c1`, for which the AC50 was 2240 nM.
Take `O=c1[nH]c2ccccc2nc1-c1ccccc1NCc1ccccn1`: the AC50 is 1540 nM.
As for `O=c1[nH]c2ccccc2nc1-c1ccccc1NS(=O)(=O)c1ccccc1`, the AC50 was 7250 nM.
Still for that read-out and setting: the result for `O=C(Nc1ccccc1-c1nc2ccccc2[nH]c1=O)c1ccc(Cl)s1` reads 380 nM; that for `O=C(Nc1ccccc1-c1nc2ccccc2[nH]c1=O)c1ccc(Cl)cc1`, 297 nM; that for `O=C(Nc1ccccc1-c1nc2ccccc2[nH]c1=O)c1ccccc1F`, 4860 nM.
Consider `O=C(Nc1ccccc1-c1nc2ccccc2[nH]c1=O)c1ccccc1`, for which the AC50 is 165 nM.

Still in this experiment, the particulars now being: purified STK33, MBP phosphorylation, at 10 µM (top of the series).
For `O=C(Nc1ccccc1-c1nc2ccccc2[nH]c1=O)C1CCCC1`, the “activity change, negative = inhibition” value was “inactive”.
For the molecule `CC(C)C(=O)Nc1ccccc1-c1nc2ccccc2[nH]c1=O`, the “activity change, negative = inhibition” value is “inactive”.
On to `O=C(Nc1ccccc1-c1nc2ccccc2[nH]c1=O)C1CC1`, for which the “activity change, negative = inhibition” value is “inactive”.
Turning to `O=c1[nH]c2ccccc2nc1-c1ccccc1NCc1ccc(F)cc1`, the “activity change, negative = inhibition” value is “inactive”.
The same measure, in the same setting: the result for `O=C(Nc1ccccc1-c1nc2ccccc2[nH]c1=O)c1cc2ccccc2s1` reads “inactive”; that for `Cc1ccccc1C(=O)Nc1ccccc1-c1nc2ccccc2[nH]c1=O`, “inactive”; that for `O=c1[nH]c2ccccc2nc1-c1ccccc1NCc1cccnc1`, “inactive”.
On to `COc1ccccc1C(=O)Nc1ccccc1-c1nc2ccccc2[nH]c1=O`, for which the “activity change, negative = inhibition” value was “inactive”.
For `O=c1[nH]c2ccccc2nc1-c1ccccc1NCC1CC1`, the “activity change, negative = inhibition” value was “inactive”.
Regarding `O=c1[nH]c2ccccc2nc1-c1ccccc1NCc1ccccc1`, the “activity change, negative = inhibition” value was “inactive”.
Turning to `O=C(Nc1ccccc1-c1nc2ccccc2[nH]c1=O)c1ccccc1Cl`, the “activity change, negative = inhibition” value is “inactive”.
Consider `O=C(Nc1ccccc1-c1nc2cc3ccccc3cc2[nH]c1=O)c1cccs1`, for which the “activity change, negative = inhibition” value was “inactive”.
Same read-out and setting: the result for `O=c1[nH]c2ccccc2nc1-c1ccccc1NS(=O)(=O)c1cccnc1` reads “inactive”; that for `O=c1[nH]c2ccccc2nc1-c1ccccc1NS(=O)(=O)c1cccs1`, “inactive”.
